# Measurements published in PMC4299864 (Chirality, 2013).
# What was measured:
# Assay type in all cases: cell-based
# human FPR1 = target: T1, human FPR1 (Homo sapiens, UniProt P21462); assay: Ca2+ mobilization in HL-60 cells transfected with FPR1; conditions: HL-60-FPR1 cells; for Ca2+ Mobilization Efficacy, FPR1: percent of the response induced by 5 nM fMLF; for EC50: read-out: Ca2+ Mobilization EC50, FPR1, mean of three independent experiments, N.A. = no activity, limits efficacy > 20 % and EC50 < 50 μM
# T1 sequence (P21462 1-350): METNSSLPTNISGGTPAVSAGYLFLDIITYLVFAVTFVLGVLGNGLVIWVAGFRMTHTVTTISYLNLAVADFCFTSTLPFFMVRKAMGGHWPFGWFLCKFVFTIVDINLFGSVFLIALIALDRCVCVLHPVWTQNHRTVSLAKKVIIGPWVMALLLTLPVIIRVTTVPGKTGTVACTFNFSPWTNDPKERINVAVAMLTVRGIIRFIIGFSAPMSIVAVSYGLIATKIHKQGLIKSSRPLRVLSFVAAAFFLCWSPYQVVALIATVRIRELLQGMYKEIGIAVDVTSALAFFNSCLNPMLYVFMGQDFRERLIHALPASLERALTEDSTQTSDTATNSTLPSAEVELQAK
# Outline: (§1)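 Stably transfected HL-60 cells were grown in RPMI 1640 with 10% heat-inactivated FCS, 10 mM HEPES and G418 (1 mg/mL). Cells were loaded with Fluo-4 AM (1.25 μg/mL final) for 30 min at 37 °C in the dark, then resuspended in HBSS with Ca²⁺/Mg²⁺ at 2 × 10⁵ cells/well. Fluorescence (ex 485/em 538 nm) was read every 5 s for 240 s at room temperature after compound addition. Peak change over baseline was set against 5 nM fMLF (FPR1) or 5 nM WKYMVm (FPR2, FPR3) as 100%. Curves had 5–6 points, from three independent experiments.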
# human FPR2 = target: T2, human FPR2 (Homo sapiens, UniProt P25090); assay: Ca2+ mobilization in HL-60 cells transfected with FPR2; conditions: HL-60-FPR2 cells; for Ca2+ Mobilization Efficacy, FPR2: percent of the response induced by 5 nM WKYMVm; for EC50: read-out: Ca2+ Mobilization EC50, FPR2, mean of three independent experiments, N.A. = no activity, limits efficacy > 20 % and EC50 < 50 μM
# T2 sequence (P25090 1-351): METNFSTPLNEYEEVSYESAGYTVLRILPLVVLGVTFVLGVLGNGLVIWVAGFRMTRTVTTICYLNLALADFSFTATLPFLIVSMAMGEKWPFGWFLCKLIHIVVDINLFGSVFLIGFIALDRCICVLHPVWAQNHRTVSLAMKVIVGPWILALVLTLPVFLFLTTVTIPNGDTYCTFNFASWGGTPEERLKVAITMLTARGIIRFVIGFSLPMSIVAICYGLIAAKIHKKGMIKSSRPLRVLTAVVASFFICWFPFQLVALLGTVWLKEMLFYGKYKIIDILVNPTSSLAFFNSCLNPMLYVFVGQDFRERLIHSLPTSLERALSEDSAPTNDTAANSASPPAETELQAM
# Outline: as §1
# human FPR3 = target: T3, human FPR3 (Homo sapiens, UniProt P25089); assay: Ca2+ mobilization in HL-60 cells transfected with FPR3; conditions: HL-60-FPR3 cells; for Ca2+ Mobilization Efficacy, FPR3: percent of the response induced by 5 nM WKYMVm; for EC50: read-out: Ca2+ Mobilization EC50, FPR3, mean of three independent experiments, N.A. = no activity, limits efficacy > 20 % and EC50 < 50 μM
# T3 sequence (P25089 1-353): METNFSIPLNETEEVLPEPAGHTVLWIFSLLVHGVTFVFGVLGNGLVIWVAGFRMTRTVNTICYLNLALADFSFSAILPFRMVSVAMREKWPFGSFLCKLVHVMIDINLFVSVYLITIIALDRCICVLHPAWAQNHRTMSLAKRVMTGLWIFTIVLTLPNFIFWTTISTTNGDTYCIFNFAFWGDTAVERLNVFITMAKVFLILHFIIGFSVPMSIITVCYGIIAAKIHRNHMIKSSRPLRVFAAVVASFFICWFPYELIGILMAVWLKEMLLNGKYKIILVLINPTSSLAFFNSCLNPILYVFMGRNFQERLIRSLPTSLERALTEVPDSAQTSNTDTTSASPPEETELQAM
# Outline: as §1
SMILES,"Ca2+ Mobilization Efficacy, FPR1 (human FPR1) [%]",EC50 (human FPR1) [µM],"Ca2+ Mobilization Efficacy, FPR2 (human FPR2) [%]",EC50 (human FPR2) [µM],"Ca2+ Mobilization Efficacy, FPR3 (human FPR3) [%]",EC50 (human FPR3) [µM]
"C[C@@H]1CC(c2ccccc2)=NN(CC(=O)Nc2ccc(Br)cc2)C1=O [R-(+)-4a, R-(+)-N-(4-Bromophenyl)-2-[5-methyl-6-oxo-3-phenyl-5,6-dihydropyridazin-1(4H)-yl] acetamide]",80,24.4,85,10,40,7.1
"CC1CC(c2ccccc2)=NN(CC(=O)Nc2ccc(Br)cc2)C1=O (racemic) [(±)-4a, (±)-N-(4-Bromophenyl)-2-[5-methyl-6-oxo-3-phenyl-5,6-dihydropyridazin-1(4H)-yl]acetamide]",55,23.5,65,7,,
"C[C@H]1CC(c2ccccc2)=NN(CC(=O)Nc2ccc(Br)cc2)C1=O [S-(-)-4a, S-(-)-N-(4-Bromophenyl)-2-[5-methyl-6-oxo-3-phenyl-5,6-dihydropyridazin-1(4H)-yl] acetamide]",75,19.5,95,10.7,40,8.3
"Cc1cc(-c2ccccc2)nn(CC(=O)Nc2ccc(Br)cc2)c1=O [8a, N-(4-Bromophenyl)-2-[5-methyl-6-oxo-3-phenylpyridazin-1(6H)-yl]acetamide]",50,,45,,,
